The text below walks through data of ChEMBL document CHEMBL1123247, “Nucleoside conjugates. 7. Synthesis and antitumor activity of 1-beta-D-arabinofuranosylcytosine conjugates of ether lipids” (J Med Chem, 1986).

For experiment [1], the system named is L1210. The experiment can be described thus: Antitumor activity was determined against the ip implanted L1210 leukemia in mice by range in survival days at 400 mg/kg (treatment of 1qd schedule) dosage; Range is 15-29. Format: functional, Mus musculus. The settings on record: route intraperitoneal. Put shortly: (§1)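 DBA/2J mice, 23-28 g, in groups of 6, were inoculated ip with 1×10^6 L1210 cells on day 0. Dosing was ip starting 24 h later on the stated daily schedules. Conjugates were given as sonicated solutions and reference prodrugs as suspensions in 0.9% NaCl with 0.5% Tween-80. Mice were observed daily until death or 45 days. Median survival T/C was calculated from survivors per NCI protocols.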

In experiment [2] the test system is L1210. The experiment can be described thus: Antitumor activity against ip implanted L1210 leukemia in mice expressed as active dose range (1 qd treatment schedule) required to produce increase in life span by >25% was determined; Range is 50-400. Type of experiment: functional, Mus musculus. Put shortly: (§2)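 DBA/2J mice, groups of 6 (23-28 g), were inoculated ip with 1 × 10^6 L1210 cells on day 0. Dosing was ip from 24 h, in 0.9% NaCl with 0.5% Tween-80 (sonicated solution or suspension). Mice were observed daily until death or day 45. Median survival T/C followed NCI protocols, and ILS = (T/C − 1) × 100. Active range means doses giving ILS ≥25%; optimal dose means greatest ILS.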

The test system of experiment [3] is L1210. The experiment can be described thus: Antitumor activity was determined against the ip implanted L1210 leukemia in mice by percent median survival rate (treated/control) at 400 mg/kg (treatment of 1qd schedule) dosage; 27.5/7.0. Type of experiment: functional, Mus musculus. The settings on record: route intraperitoneal. The procedure, abridged: as §1
Experiment [4] relates to L1210. The experiment can be described thus: Antitumor activity against the ic implanted L1210 lymphoid leukemia in mice expressed as optimal dose (1, 5, 9qd treatment schedule) required to produce greatest increase in life span was determined. Type of experiment: functional, Mus musculus. The procedure, abridged:
(§3)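 DBA/2J mice, groups of 6 (26-32 g), got 1 × 10^5 L1210 cells ic on day 0. Dosing was ip starting 24 h later, as a sonicated solution or suspension in 0.9% NaCl with 0.5% Tween-80, over a wide dose range. Mice were followed daily until death. Median survival T/C was taken from survivors per NCI protocols, and ILS = (T/C − 1) × 100. Active range means doses giving ILS ≥25%; optimal dose means greatest ILS.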

The test system of experiment [5] is L1210. The experiment can be described thus: Antitumor activity was determined against the ic implanted L1210 lymphoid leukemia in mice by change in […] at 100 mg/kg (treatment of 1-5qd schedule) dosage. Format: functional, Mus musculus. Put shortly:
(§4)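 DBA/2J mice, 6 per group (wt 26-32 g), inoculated ic with 1×10^5 L1210 cells on day 0. Dosing ip began 24 h after inoculation, with a sonicated solution or suspension in 0.9% NaCl containing 0.5% Tween-80, given over a range of doses. Animals were followed daily until death. Body weight change, median survival T/C, and %ILS = (T/C − 1) × 100 were computed from survivors per NCI protocols.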

Experiment [6] has as its system L1210. The experiment can be described thus: Antitumor activity against ic implanted L1210 lymphoid leukemia in mice expressed as active dose range (1, 5, 9qd treatment schedule) required to produce increase in life span by >25% was determined; Range is 100-167. Type of experiment: functional, Mus musculus. Put shortly:
as §3

In experiment [7] the test system is L1210. The experiment can be described thus: Antitumor activity against ip implanted L1210 leukemia in mice expressed as active dose range (1-5qd treatment schedule) required to produce increase in life span by >25% was determined; Range is 40-80. Format: functional, Mus musculus. Put shortly: as §2
Experiment [8] concerns L1210. The experiment can be described thus: Antitumor activity was determined against the ip implanted L1210 leukemia in mice by 45-day survivors in mice at 80 mg/kg (treatment of 1-5qd schedule) dosage. Format: functional, Mus musculus. The settings on record: route intraperitoneal. Put shortly: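 DBA/2J mice in groups of 6 (wt 23-28 g) were inoculated ip with 1×10^6 L1210 cells on day 0. Dosing was ip from 24 h, in 0.9% NaCl with 0.5% Tween-80 (conjugates sonicated), across a range of doses. Mice were observed daily until death or 45 days. Median T/C was computed from survivors per NCI protocols, and ILS = (T/C − 1)×100.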

Experiment [9] relates to P388. The experiment can be described thus: Antitumor activity was determined against the ip implanted P388 leukemia in mice by range in survival days at 133 mg/kg (treatment of 1,5,9qd schedule) dosage; Range is 23->45. Format: functional, Mus musculus. The settings on record: route intraperitoneal.
For experiment [10], the system named is P388. The experiment can be described thus: Antitumor activity against ip implanted P388 leukemia in mice expressed as active dose range (1 qd treatment schedule) required to produce increase in life span by >25% was determined; Range is 300-500. Type of experiment: functional, Mus musculus. Put shortly:
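P388 leukemia: 1 × 10^6 cells were given ip on day 0 to DBA/2J mice, groups of 6 (23-33 g). Treatment was ip from 24 h after inoculation, vehicle 0.9% NaCl with 0.5% Tween-80. Mice were observed daily until death or 45 days. Median survival T/C was calculated from survivors per NCI protocols, and ILS = (T/C − 1) × 100. Active range means doses giving ILS ≥25%; optimal dose means greatest ILS.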

The test system of experiment [11] is L1210 (mouse). The experiment can be described thus: Antitumor activity was determined against the ic implanted L1210 lymphoid leukemia in mice by change in […] at 500 mg/kg (treatment of 1qd schedule) dosage.
Experiment [12] deals with L1210. The experiment can be described thus: Antitumor activity was determined against the ic implanted L1210 lymphoid leukemia in mice by percent increase in life span at 500 mg/kg (treatment of 1qd schedule) dosage.
The test system of experiment [13] is L1210. The experiment can be described thus: Antitumor activity was determined against the ic implanted L1210 lymphoid leukemia in mice by range in survival days at 500 mg/kg (treatment of 1qd schedule) dosage; Range is 18-23.
Experiment [14] relates to L1210. The experiment can be described thus: Antitumor activity against ic implanted L1210 lymphoid leukemia in mice expressed as active dose range (1 qd treatment schedule) required to produce increase in life span by >25% was determined; Range is 200-500.
Experiment [15] deals with L1210. The experiment can be described thus: Antitumor activity was determined against the ip implanted L1210 leukemia in mice by range in survival days at 400 mg/kg (treatment of 1qd schedule) dosage; Range is 9-11. Format: functional, Mus musculus. Conditions: route intraperitoneal. Put shortly:
as §1

In experiment [16] the test system is L1210. The experiment can be described thus: Antitumor activity was determined against the ic implanted L1210 lymphoid leukemia in mice by change in […] at 300 mg/kg (treatment of 1-5qd schedule) dosage. Format: functional, Mus musculus. Put shortly:
as §4

For experiment [17], the system named is L1210. The experiment can be described thus: Antitumor activity against ic implanted L1210 lymphoid leukemia in mice expressed as active dose range (1-9qd treatment schedule) required to produce increase in life span by >25% was determined; Range is 100-300. Type of experiment: functional, Mus musculus. Put shortly:
as §3

The test system of experiment [18] is L1210. The experiment can be described thus: Antitumor activity was determined against the ic implanted L1210 lymphoid leukemia in mice by percent increase in life span at 100 mg/kg (treatment of 1-9qd schedule) dosage. Format: functional, Mus musculus. Put shortly:
as §3

Experiment [19] relates to P388. The experiment can be described thus: Antitumor activity was determined against the ip implanted P388 leukemia in mice by range in survival days at 500 mg/kg (treatment of 1qd schedule) dosage; Range is 14-15. Format: functional, Mus musculus. Conditions: route intraperitoneal.
Experiment [20] deals with Small cell lung cancer cell line. The experiment can be described thus: Compound was tested for the inhibition of small cell lung cancer. Type of experiment: functional, cell-based. Conditions: Homo sapiens. Put shortly: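 Human leukemia and solid tumor cells in culture were exposed to compound for 48 h. Viability was scored by trypan blue dye exclusion. IC50 (50% inhibition) was estimated from response curves of three separate experiments.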

With `CCCCCCCCCCCCCCCCCCOCC(COP(=O)(O)OP(=O)(O)OC[C@H]1O[C@@H](n2ccc(N)nc2=O)[C@@H](O)[C@@H]1O)OC(=O)CCCCCCCCCCCCCCC` (mixture of isomers), the Range in experiment [1] is 15.
`CCCCCCCCCCCCCCCC(=O)OC[C@H](COP(=O)(O)OP(=O)(O)OC[C@H]1O[C@@H](n2ccc(N)nc2=O)[C@@H](O)[C@@H]1O)OC(=O)CCCCCCCCCCCCCCC` returned an Active dose range in [2] of 50 mg/kg/day.
The term T/C denotes the ratio of treated to control. In [3], `CCCCCCCCCCCCCCCCOCC(COP(=O)(O)OP(=O)(O)OC[C@H]1O[C@@H](n2ccc(N)nc2=O)[C@@H](O)[C@@H]1O)OC(=O)CCCCCCCCCCCCCCC` (mixture of isomers) came in with a T/C of 27.5%. The compound further came in with an Optimal dose in experiment [4] of 167 mg. Also, the results for the Weight change in experiment [5] and in [11] were -2.03 g mouse-1 and -2.07 g mouse-1, respectively. The Active dose range in [6] amounted to 100 mg/kg/day; in experiment [7], 40 mg/kg/day; in experiment [10], 300 mg/kg/day; in [14] it was 200 mg/kg/day. This compound yielded a Survivors in experiment [8] of 0. Moreover, the Range in [9] is listed as 23; in [13] it was 18. The ILS in [12] is 229.
As a reminder, the IC50 is the point on the concentration scale where inhibition reaches its midpoint. Read a low IC50 as greater potency. Turning to `Nc1ccn([C@@H]2O[C@H](CO)[C@@H](O)[C@@H]2O)c(=O)n1` [CYTARABINE], the Range in experiment [15] is 9; in experiment [19], 14. In addition, in experiment [16], the Weight change was -6.1. Besides, the Active dose range in experiment [17] is 100 mg/kg/day. Moreover, in [18], the ILS came to 100. In addition, in [20], the IC50 is more than 100 µM.
